# Measurements reported in article PMC10496428 (ACS Infectious Diseases, 2023).
# Legend:
# [1] = test system: P. falciparum Hyp1-Nluc late schizonts; assay: 4 h egress assay; type: cell-based, Plasmodium falciparum; settings: for 4-Hour Egress EC50: dilution series, DNI = did not inhibit
# Summary of the method: (§1)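 Hyp1-Nluc 3D7 parasites were sorbitol-synchronised, grown to late schizonts and isolated on a 67% Percoll gradient. They were given a 4 h window to egress and invade RBCs in test compound, either at 10× growth EC50 or as a dilution series. Egress was read as Nluc in harvested medium with NanoGlo substrate. Background controls were subtracted from egress and invasion values, then normalised to 0.1% DMSO. Three biological replicates were run, with SD.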
# [2] = test system: P. falciparum purified merozoites (Nluc parasites); assay: Invasion inhibition assay with purified merozoites; type: cell-based, Plasmodium falciparum; settings: heparin 100 μg/mL, C1 4 μM, chloroquine 75 nM
# Summary of the method: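 Purified Nluc merozoites were exposed to test compound for 30 min. Compound was then removed and newly invaded parasites grown for 24 h before Nluc quantification. Controls were heparin (100 μg/mL), C1 (4 μM) and chloroquine (75 nM). Values are relative to DMSO, with three biological replicates.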
# [3] = test system: P. falciparum Nluc trophozoite-stage parasites; assay: Protein secretion and export; type: cell-based, Plasmodium falciparum; settings: 5 h treatment; brefeldin A 5 μg/mL, torin 2 10 nM, M-797 4.8 μM, OGHL250 3.1 μM, WEHI-518 200 nM, C3 1.2 μM, KDU731 300 nM
# Summary of the method: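 Nluc-exporting P. falciparum, synchronized with 5% sorbitol and Percoll, grown in human RBCs at 37 °C under 1% O2/5% CO2; trophozoites at 20–24 hpi treated 5 h with test compound (0.1% DMSO vehicle). Cells differentially lysed to release RBC only, RBC plus PV, or all compartments, and Nluc signal measured in each fraction. Three biological replicates of three technical replicates.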
# [4] = test system: MMV390048 resistant Dd2 with S743T mutation in PI4KIIIB; assay: 72 h growth assay, [3H]-hypoxanthine incorporation; type: cell-based, Plasmodium falciparum; settings: 3H-hypoxanthine incorporation assay
# Summary of the method: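 This was a modified [3H]-hypoxanthine incorporation assay over 72 h. It compared parental Dd2 with an MMV390048-resistant Dd2 line carrying PI4KIIIB S743T.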
# [5] = test system: P. falciparum Hyp1-Nluc parasites; assay: 4 h invasion / early ring-stage development assay; type: cell-based, Plasmodium falciparum; settings: 4 h treatment at 10× EC50 for growth; for Invasion / early ring-stage development normalized to 0.1% DMSO: then 24 h growth without compound
# Summary of the method: as §1
# Nluc = Nluc counter screen on parasite lysates; type: biochemical; settings: 10x EC50 of growth, 10 min at 37 °C
# Summary of the method: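 Hyp1-Nluc schizonts at 1% haematocrit and 1–2% parasitaemia were lysed in 1x NanoGlo buffer. Lysates were added to test compound and incubated 10 min at 37 °C. Nluc activity was read by furimazine bioluminescence and normalised to 0.1% DMSO.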
compound,measurement,setting,value
"CN1CCC(c2cc(-c3ccncc3)c(-c3ccc(F)cc3)[nH]2)CC1 [Compound C1, 4-[2-(4-fluorphenyl)-5-(1-methylpiperidine-4-yl)-1H-pyrrol-3-yl]pyridine]","Egress over a 4 h window, compared to 0.1% DMSO control normalized to 100%",[1]; OGHL compounds at 10× EC50 of growth,38%
same,Invasion of purified merozoites relative to 0.1% DMSO (controls),[2],directly inhibited merozoite invasion
COc1ccc(-c2c(C)nn3c(N)c(C#N)cnc23)cc1OC [Compound M-797],4-Hour Egress EC50,[1],did not block egress
same,Export of Nluc reporter into the RBC compartment relative to DMSO,[3],significantly reduced export into the RBC compartment
same,fold resistance of S743T parasites compared to parental Dd2,[4],2 fold
CN(C(=O)c1ccn2ncc(-c3ccc(C(N)=O)cc3)c2c1)c1ccc(C#N)cn1 [KDU731],Export of Nluc reporter into the RBC compartment relative to DMSO,[3],reduced protein export into the RBC compartment
"COc1ccc(CNc2nc(-c3ccc(C(=O)O)nc3)nc3sc4c(c23)CCCC4)cc1Cl [OGHL121, Clc1c(ccc(c1)CNc2nc(nc3sc4c(c32)CCCC4)-c5cnc(cc5)C(=O)O)OC]",Invasion inhibition normalized to 0.1% DMSO,[5],< 50%
same,Invasion / early ring-stage development normalized to 0.1% DMSO,[5],borderline
"CNS(=O)(=O)c1ccccc1Nc1nc(Nc2ccc(N3CCOCC3)cc2OC)ncc1Br [OGHL134, Brc1c(nc(nc1)Nc2c(cc(cc2)N3CCOCC3)OC)Nc4c(cccc4)S(=O)(=O)NC]",Invasion inhibition normalized to 0.1% DMSO,[5],< 50%
same,Invasion / early ring-stage development normalized to 0.1% DMSO,[5],borderline
"Cn1cc(-c2cnc3[nH]cc(-c4cn(Cc5cccc(F)c5F)nn4)c3c2)cn1 [OGHL169, Fc1c(cccc1Cn2nnc(c2)-c3c[nH]c4ncc(cc43)-c5cn(nc5)C)F]",Invasion inhibition normalized to 0.1% DMSO,[5],< 50%
same,Invasion / early ring-stage development normalized to 0.1% DMSO,[5],< 50%
"COc1cc(OC)c(CCNC(=O)c2cn3cc(-c4cc(OCC(=O)O)ccc4OC)nc3s2)c(OC)c1 [OGHL239, s1c3n(cc1C(=O)NCCc2c(cc(cc2OC)OC)OC)cc(n3)-c4c(ccc(c4)OCC(=O)O)OC]",direct inhibition of Nluc activity in parasite lysates,Nluc,strongly inhibit Nluc activity
"COc1cc(C(=O)N(C)C)ccc1-c1cc2nccc(-c3ccc4ccncc4c3)c2o1 [OGHL250, N(C)(C)C(=O)c1cc(c(cc1)-c5oc2c(nccc2-c4cc3cnccc3cc4)c5)OC]",4-Hour Egress EC50,[1],did not inhibit parasite egress
same,Export of Nluc reporter into the RBC compartment relative to DMSO,[3],did not significantly reduce export
C[C@H]1CCC/C=C/[C@@H]2C[C@H](O)C[C@H]2[C@H](O)/C=C/C(=O)O1 [brefeldin A],Export of Nluc reporter into the RBC compartment relative to DMSO,[3],significantly reduced export into the RBC compartment
CCN(CC)CCCC(C)Nc1ccnc2cc(Cl)ccc12 (stereo not shown) [chloroquine],Invasion of purified merozoites relative to 0.1% DMSO (controls),[2],had no effect on invasion
Nc1ccc(-c2ccc3ncc4ccc(=O)n(-c5cccc(C(F)(F)F)c5)c4c3c2)cn1 [torin 2],Export of Nluc reporter into the RBC compartment relative to DMSO,[3],significantly reduced export into the RBC compartment
heparin,Invasion / early ring-stage development normalized to 0.1% DMSO,[5],almost complete invasion inhibition
